Assay results: publication PMC7810645 (Targeted Oncology, 2020)
Read-outs that look alike come from different tables or passages of the source.

Assays:
[1] = test system: patients with high-grade epithelial ovarian, fallopian tube, or primary peritoneal cancer; format: in vivo, human
In short: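 Patients had newly diagnosed stage IIIB–IV disease, ECOG 0–1 and no prior anticancer therapy. All received six cycles of carboplatin AUC 5 plus paclitaxel 175 mg/m2 and bevacizumab, each d1 q21d. Oral maintenance drug began within 9 weeks, continuous BID in 28-day cycles, first dose 7 days before bevacizumab. Three-patient cohorts (Fibonacci triplets). DLTs were assessed over the first two cycles, with AEs graded by CTCAE v4.03.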

[2] = test system: patients with recurrent, platinum-sensitive ovarian cancer; conditions: niraparib 300 mg daily + bevacizumab 15 mg/kg d1 q21d vs niraparib 300 mg daily alone; cited from earlier work
patients [3] = conditions: cited from earlier work
[4] = Rucaparib plasma pharmacokinetics in patients; format: in vivo, human; conditions: for AUC(0-t) / Tmax / Cmax: human, plasma, oral; for Tmax: mean (±SD)
In short: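 Oral dosing was 400, 500 or 600 mg BID. Cycle 1 blood was drawn on day −7 (first dose, before bevacizumab), day 1 (bevacizumab infusion) and day 21, at 1, 2, 3, 4, 6, 8 and 24 h post-dose. Plasma was assayed by validated HPLC-MS. Day −7 yielded Cmax, Tmax and AUC0–8h, and days 1/21 gave steady-state Cmax, Cmin and AUC, all by noncompartmental analysis. Summaries were mean, SD, CV, median and geometric mean.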

patients [5] = conditions: rucaparib 600 mg BID single agent, ARIEL3; cited from earlier work
PARP1 = conditions: read-out: IC50, enzymatic activity of PARP1; cited from earlier work
PARP2 = conditions: read-out: IC50, enzymatic activity of PARP2; cited from earlier work
[6] = test system: PARP enzymes at sites of DNA damage; conditions: cited from earlier work
[7] = steady state, day 1 (bevacizumab infusion), 400 mg BID, n 3
[8] = steady state, day 1 (bevacizumab infusion), 500 mg BID, n 3
[9] = steady state, day 1 (bevacizumab infusion), 600 mg BID, n 3
[10] = steady state, day 21, with bevacizumab, 400 mg BID, n 2
[11] = steady state, day 21, with bevacizumab, 500 mg BID, n 3
[12] = steady state, day 21, with bevacizumab, 600 mg BID, n 2
[13] = rucaparib 400 mg BID (n = 3) + bevacizumab
[14] = rucaparib 500 mg BID (n = 3) + bevacizumab
[15] = rucaparib 600 mg BID (n = 3) + bevacizumab

Compound: bevacizumab
- most frequent bevacizumab-related AE ([1]; combination with rucaparib): hypertension

Compound: NC(=O)c1cccc2cn(-c3ccc([C@@H]4CCCNC4)cc3)nc12 [niraparib]
- PFS adjusted hazard ratio [2]: 0.35
- incidence of thrombocytopenia and hypertension (patients [3]; vs olaparib or rucaparib): higher incidence

Compound: CNCc1ccc(-c2[nH]c3cc(F)cc4c3c2CCNC4=O)cc1 [rucaparib]
- range of trough concentrations ([4]; 400 mg BID): 1.5 to 1.6 µg/mL
- range of trough concentrations ([4]; 500 mg BID): 1.8 to 2.0 µg/mL
- range of trough concentrations ([4]; 600 mg BID): 1.6 to 2.1 µg/mL
- dose proportionality of plasma exposure ([4]; 400-600 mg BID): approximately dose proportional
- Cmax and AUC at steady state (days 1 and 21) relative to day −7 ([4]; all dose levels): two to three times higher
- Cmin, mean (±SD) ([4]; first administration, day −7, 400 mg BID, n 3): 200 ± 100 ng/mL
- Cmin, mean (±SD) ([4]; first administration, day −7, 500 mg BID, n 3): 400 ± 100 ng/mL
- Cmin, mean (±SD) ([4]; first administration, day −7, 600 mg BID, n 3): 300 ± 200 ng/mL
- AUC(0-t) ([4]; 400 mg): 3400 ± 800 ng·h/mL
- Tmax ([4]; 400 mg, first administration, day −7, 400 mg BID, n 3): 3.4 ± 0.7 h
- AUC(0-t) ([4]; 500 mg): 4700 ± 1900 ng·h/mL
- Cmax ([4]; 500 mg): 900 ± 600 ng/mL
- Tmax ([4]; 500 mg, steady state, day 21, with bevacizumab, 500 mg BID, n 3): 2 ± 1 h
- AUC(0-t) ([4]; 600 mg): 4900 ± 1600 ng·h/mL
- Cmax ([4]; 600 mg): 1000 ± 200 ng/mL
- Tmax ([4]; 600 mg, first administration, day −7, 600 mg BID, n 3): 3.4 ± 1.2 h
- Tmax [4, 7]: 4.6 ± 2.9 h
- Tmax [4, 8]: 1.7 ± 1.2 h
- Tmax [4, 9]: 3 ± 1 h
- CmaxSS, mean (±SD) [4, 7]: 2400 ± 200 ng/mL
- CminSS, mean (±SD) [4, 7]: 1400 ± 300 ng/mL
- Ctrough, mean (±SD) [4, 7]: 1600 ± 100 ng/mL
- CmaxSS, mean (±SD) [4, 8]: 2600 ± 500 ng/mL
- CminSS, mean (±SD) [4, 8]: 1600 ± 700 ng/mL
- Ctrough, mean (±SD) [4, 8]: 1800 ± 700 ng/mL
- CmaxSS, mean (±SD) [4, 9]: 2600 ± 500 ng/mL
- CminSS, mean (±SD) [4, 9]: 1400 ± 300 ng/mL
- Ctrough, mean (±SD) [4, 9]: 1600 ± 100 ng/mL
- CmaxSS, mean (±SD) [4, 10]: 2600 ± 900 ng/mL
- CminSS, mean (±SD) [4, 10]: 1300 ± 400 ng/mL
- Ctrough, mean (±SD) [4, 10]: 1500 ± 300 ng/mL
- CmaxSS, mean (±SD) [4, 11]: 2300 ± 400 ng/mL
- CminSS, mean (±SD) [4, 11]: 1500 ± 500 ng/mL
- Ctrough, mean (±SD) [4, 11]: 2000 ± 600 ng/mL
- CmaxSS, mean (±SD) [4, 12]: 2500 ± 1300 ng/mL
- CminSS, mean (±SD) [4, 12]: 1600 ± 1200 ng/mL
- Ctrough, mean (±SD) [4, 12]: 2100 ± 300 ng/mL
- maximum tolerated dose (MTD) ([1]; BID, combined with bevacizumab 15 mg/kg d1 q21d): 500 mg
- safety concerns from the combination of rucaparib and bevacizumab ([1]; all dose cohorts): no new safety concerns
- Anemia, grade 1: number of patients with an event [1, 13]: 1
- Arthralgia, grade 1: number of patients with an event [1, 13]: 2 (2)
- Arthralgia, grade 1: number of total events [1, 13]: 2 (2)
- Cutaneous erythema, grade 1: number of patients with an event [1, 13]: 1
- Fatigue, grade 1: number of patients with an event [1, 13]: 1
- Feet paresthesia, grade 1: number of patients with an event [1, 13]: 1
- Genital herpes, grade 1: number of patients with an event [1, 13]: 1
- Genital herpes, grade 2: number of patients with an event [1, 13]: 1
- Headache, grade 1: number of patients with an event [1, 13]: 1
- Mucosal dryness, grade 1: number of patients with an event [1, 13]: 1
- Nausea, grade 1: number of patients with an event [1, 13]: 1
- Neuropathy, grade 1: number of patients with an event [1, 13]: 1
- Transaminases increase, grade 1: number of patients with an event [1, 13]: 1
- dose-limiting toxicities (DLTs) ([1]; rucaparib 400 mg BID + bevacizumab 15 mg/kg d1 q21d): No DLTs
- Abdominal pain, grade 1: number of patients with an event [1, 14]: 1
- Arthralgia, grade 1: number of patients with an event [1, 14]: 1
- Bleeding gums, grade 1: number of patients with an event [1, 14]: 1
- Diarrhea, grade 1: number of patients with an event [1, 14]: 1
- Diarrhea, grade 1: number of total events [1, 14]: 3
- Dysgeusia, grade 1: number of patients with an event [1, 14]: 1
- Dysgeusia, grade 2: number of patients with an event [1, 14]: 1
- Fatigue, grade 1: number of patients with an event [1, 14]: 1
- Flushes, grade 1: number of patients with an event [1, 14]: 1
- High cholesterol, grade 1: number of patients with an event [1, 14]: 1
- High cholesterol, grade 2: number of patients with an event [1, 14]: 1
- Hypertension, grade 2: number of patients with an event [1, 14]: 3 (3)
- Hypertension, grade 2: number of total events [1, 14]: 3 (3)
- Insomnia, grade 2: number of patients with an event [1, 14]: 1
- Nausea, grade 1: number of patients with an event [1, 14]: 2 (2)
- Nausea, grade 1: number of total events [1, 14]: 2 (2)
- Transaminases increase, grade 1: number of patients with an event [1, 14]: 1
- Vomiting, grade 1: number of patients with an event [1, 14]: 1
- dose-limiting toxicities (DLTs) ([1]; rucaparib 500 mg BID + bevacizumab 15 mg/kg d1 q21d): No DLTs
- ALT increase, grade 2: number of patients with an event [1, 15]: 1
- ALT increase, grade 3: number of patients with an event [1, 15]: 1
- AST increase, grade 2: number of patients with an event [1, 15]: 1
- AST increase, grade 3: number of patients with an event [1, 15]: 1
- Abdominal pain, grade 1: number of patients with an event [1, 15]: 1
- Arthralgia, grade 1: number of patients with an event [1, 15]: 1
- Arthralgia, grade 2: number of patients with an event [1, 15]: 1
- Constipation, grade 2: number of patients with an event [1, 15]: 1
- Depression, grade 1: number of patients with an event [1, 15]: 1
- Depression, grade 1: number of total events [1, 15]: 2
- Depression, grade 2: number of patients with an event [1, 15]: 1
- Depression, grade 3: number of patients with an event [1, 15]: 1
- Diarrhea, grade 1: number of patients with an event [1, 15]: 1
- Dysgeusia, grade 1: number of patients with an event [1, 15]: 1
- Epigastralgia, grade 1: number of patients with an event [1, 15]: 1
- Fatigue, grade 1: number of patients with an event [1, 15]: 1
- Fever, grade 2: number of patients with an event [1, 15]: 1
- Hallucination, grade 3: number of patients with an event [1, 15]: 1
- Headache, grade 1: number of patients with an event [1, 15]: 1
- Lack of appetite, grade 1: number of patients with an event [1, 15]: 1
- Limb pain, grade 1: number of patients with an event [1, 15]: 1
- Mucositis, grade 1: number of patients with an event [1, 15]: 1
- Nausea, grade 1: number of patients with an event [1, 15]: 3
- Nausea, grade 1: number of total events [1, 15]: 4
- Nausea, grade 2: number of patients with an event [1, 15]: 1
- Nausea, grade 2: number of total events [1, 15]: 3
- Neutrophils decreased, grade 2: number of patients with an event [1, 15]: 1
- Skin bruises, grade 1: number of patients with an event [1, 15]: 1
- Stranguria, grade 1: number of patients with an event [1, 15]: 1
- Toothache, grade 1: number of patients with an event [1, 15]: 1
- patients affected by DLTs ([1]; rucaparib 600 mg BID + bevacizumab 15 mg/kg d1 q21d): two out of three patients
- patients with dose reduction due to a TEAE (patients [5]): 55%
- patients with grade 3 or higher TEAEs (patients [5]): 56%
- patients with grade 3 or higher anemia (patients [5]): 19%
- incidence of increased alanine/aspartate aminotransferase levels (patients [3]; vs olaparib or niraparib): higher incidence

Compound: Cn1ncnc1[C@H]1c2n[nH]c(=O)c3cc(F)cc(c23)N[C@@H]1c1ccc(F)cc1 [talazoparib]
- potency for DNA trapping [6]: more potent DNA trapping abilities
